High-throughput results from PubChem.
Most compounds without a hit are left out; they make up all but 1.8% or so of the library.
HKDC1 inh: HKDC1 hexokinase inhibitors, primary screen, biochemical, fluorescence, uHTS; Q2TB90; recombinant HKDC1, G6PDH/diaphorase resazurin coupled fluorescence; inhibition, % at 20 µM; hit rate 0.16% among 340,000;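 active means inhibition above about 35% when tested at 20 µM, limit read from the data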
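Assay system: in-house recombinant HK5 (HKDC1) enzyme. Input: HKDC1 at 5 µg/mL. Medium: Tris pH 8.0 buffer with MgCl2, Tween-20, BSA, BME. Dosing: single 20 µM dose. Schedule: 90 min reaction incubation at room temperature, dark. Signal: resazurin-to-resorufin fluorescence via G6PDH and diaphorase coupling, 525/613 nm. Controls: DMSO-enzyme wells negative, buffer-substituted wells positive.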
AI-2 QS modul: Vibrio harveyi AI-2 quorum sensing modulators, primary screen, JMH597 strain, luminescence/OD600 ratio; Vibrio harveyi JMH597 AI-2 luminescence/OD600 ratio, 9 h; active compounds read low; strain lacks LuxN and CqsS sensors; 0 = neutral-control median; activity change, % at 7.5 µM; hit rate 0.4% among 300,000; in the data active means activity change below about -75%, passing the limit was not always enough; inconclusive means no clear call, values can overlap the other calls;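 further: luminescence divided by OD600 gain over 9 h not by final OD600 alone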
LANA-H2A inh: blockers of LANA interaction with H2A/H2B – biochemical, FP readout, HTS, primary screen | cell-free LANA-H2A/H2B peptide, fluorescence polarization | inhibition, % (concentration not given with the values) | Protein LANA1 (Human herpesvirus 8 type P (isolate GK18)), Q9QR71 | AID 2629, 2010 | hit rate 0.6% among 320,000; in the data active means inhibition mostly above about 10%, no sharp cut-off; inactive means mostly below about 6.7%
ATG4B inh: ATG4B protease inhibitors, primary screen, biochemical, fluorescence, uHTS | ATG4B cleavage of LC3-PLA2, NBD-HPC fluorescence, 1 h | inhibition, % at 8.33 µM | hit rate 0.51% among 340,000 | AID 504462, 2011; in the data active means inhibition above about 40%
Target sequence (Q9Y4P1 whole entry, looked up): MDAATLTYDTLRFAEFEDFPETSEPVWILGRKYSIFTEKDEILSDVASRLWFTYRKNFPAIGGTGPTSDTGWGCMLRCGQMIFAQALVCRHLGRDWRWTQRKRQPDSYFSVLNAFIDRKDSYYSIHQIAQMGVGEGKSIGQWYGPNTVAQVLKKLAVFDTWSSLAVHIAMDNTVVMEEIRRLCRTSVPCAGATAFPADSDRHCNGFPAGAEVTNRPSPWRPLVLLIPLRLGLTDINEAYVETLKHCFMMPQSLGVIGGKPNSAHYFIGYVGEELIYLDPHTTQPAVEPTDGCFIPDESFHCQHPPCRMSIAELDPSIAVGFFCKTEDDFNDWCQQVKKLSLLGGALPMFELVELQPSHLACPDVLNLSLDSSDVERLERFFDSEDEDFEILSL
A1 inh: caspase 3/7 activation in MEF A1-2A-BIM cells, primary screen, A1 inhibitor project, cell-based, luminescence, HTS. caspase activation, % (test concentration not listed). hit rate 0.066% among 330,000. AID 2462, 2010. Caspase-Glo 3/7 luminescence, 3 h; percent of clofoctol response, vehicle zero;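 active means over half of replicate activation scores above 10%, or exactly half above 10 with the replicate mean above 10; inconclusive means replicate mean below 10 yet half the replicates above 10; inactive means over half of replicates below 10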
HDAC3 inhib: HDAC3 deacetylase inhibitors, primary screen, biochemical, fluorescence, cell-free homogeneous | hit rate 0.15% among 320,000 | Histone deacetylase 3 (Homo sapiens), O15379 | AID 2718, 2010 | inhibition, % at 8.3 µM | recombinant HDAC3, fluorogenic peptide/trypsin coupled; in the data active means inhibition above about 26%, passing the limit was not always enough; inconclusive means no clear call, values can overlap the other calls
ATG4B conf: ATG4B protease inhibitors, retest, confirmation, biochemical, fluorescence, single concentration | shares compounds with ATG4B inh | ATG4B protease fluorescent substrate cleavage assay | inhibition, % at 8.33 µM | hit rate 92% among 320; in the data active means inhibition above about 39%
PLA2 counter: PLA2 enzyme inhibition, counter-screen for ATG4B inhibitor project, biochemical, single concentration, uHTS hits; hit rate 66% among 1,600; shares compounds with ATG4B inh; inhibition, % at 8.33 µM; purified PLA2, NBD-C6-HPC fluorescence, 45 min; in the data active means inhibition above about 50%
Target sequence (P04054 whole entry, looked up): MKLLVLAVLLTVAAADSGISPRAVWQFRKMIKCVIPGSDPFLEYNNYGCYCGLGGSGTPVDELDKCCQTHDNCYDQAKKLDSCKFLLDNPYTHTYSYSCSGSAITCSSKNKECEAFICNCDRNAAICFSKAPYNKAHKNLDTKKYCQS
Numbers stand for hits; - = inactive; ? = inconclusive; . = no result given.

SMILES	HKDC1 inh	AI-2 QS modul	LANA-H2A inh	ATG4B inh	A1 inh	HDAC3 inhib	PLA2 counter	others
COc1ccccc1C(=O)Oc1ccc(C(C)(C)C)cc1	-	-	-	42	-	-	50
Cc1c(Cl)c([N+](=O)[O-])nn1CCCC(=O)Nc1ccc(Cl)cc1Cl	-	-	-	67	-	-	54
CCCCN(C)C(=O)Cn1ncc2c3ccccc3n(CCC)c2c1=O	-	-	-	-	-	-	.
CC(=O)N(C(C)=O)c1ncn(C)c1S(=O)(=O)Nc1ccccc1	-	.	.	-	.	.	.
CC(C)(C)OC(=O)NC1CCN(S(=O)(=O)c2ccc3c(c2)OCCO3)CC1	-	-	.	-	.	.	.
Cc1cc(C(=O)N/N=C/c2cc(Br)cc(Br)c2OC(=O)c2cccc(F)c2)n[nH]1	-	-	-	44	-	-	-
Cc1ccc(-n2c(C)cc(C(=O)COC(=O)c3ccc[nH]c3=O)c2C)cc1C	-	-	-	45	-	-	-
Cc1cc(F)ccc1NC(=O)c1cccnc1	-	-	-	-	-	-	.
O=C(CSc1nccn1-c1ncc(C(F)(F)F)cc1Cl)c1ccc(Br)cc1	-	-	-	104	-	-	-
CCn1c(C)c(C)c2cc(C(=O)N3CCc4ccccc4C3)ccc21	-	-	-	72	-	-	74
CC1=Nc2ccccc2/C1=C/c1sc(=S)n(-c2cccc(C(=O)O)c2)c1O	-	-	.	60	.	.	85
CC(C)(C)c1nc(SCC(=O)c2ccccc2)c2ccccc2n1	-	-	-	51	-	-	-	ATG4B conf=70
CC(=O)N1CCc2cc(C(=O)CN3CCN(c4ccccn4)CC3)ccc21	-	-	-	-	-	.	.
Cc1ccc(S(=O)(=O)NC(C(=O)OCC(=O)NC2CCS(=O)(=O)C2)C(C)C)cc1 (stereo not given)	-	-	-	-	-	-	.
COc1ccc2c(c1OC)C(=O)N1c3ccccc3C(=O)N(c3ccccc3)C21 (stereo not given)	-	-	-	48	-	-	-
CC(=O)c1c(C(C)=O)c(C)n(-c2cccc([N+](=O)[O-])c2)c1C	-	-	.	-	-	.	.
O=C(c1ccc(Cl)c(S(=O)(=O)Nc2ccccc2C(=O)N2CCc3ccccc3C2)c1)N1CCc2ccccc2C1	-	-	-	48	-	-	-	ATG4B conf=62
O=C1N[C@@H](c2ccccc2)COC(=O)[C@H](Cc2ccc(F)cc2)CC/C=C/C[C@@H]1CC(=O)N(CCO)Cc1ccccc1	-	.	-	48	-	-	57
C[C@@H]1CCCCCCCCC(=O)OCCN(C(=O)OC(C)(C)C)[C@H](C)CCCCCCCCC(=O)OCCN(C(=O)OC(C)(C)C)[C@H](C)CCCCCCCCC(=O)OCCN1C(=O)OC(C)(C)C	-	.	-	-	-	-	.
Cc1ccc(C(=O)c2c(NC(=O)c3ccccc3C)sc(C)c2C)cc1	-	-	-	63	-	-	-
COC(=O)c1ccc(C(=O)N2CCCC(Nc3ccc(F)c(F)c3)C2)cc1 (stereo not given)	-	-	-	-	-	-	.
COc1ccc2oc(C(=O)N3CCN(c4ncccn4)CC3)c(C)c2c1	-	-	-	-	-	-	.
CC(C)c1nc2sc3c(SCCN(C)C)ncnc3c2c2c1CCC2	-	.	.	-	.	.	.
Cc1c(Cl)cccc1NC(=S)NC1CCN(Cc2ccccc2)CC1	-	-	-	48	-	-	58
O=S(=O)(c1cccs1)N1CCN(c2ccccc2Cl)CC1	-	-	-	45	-	-	64
SMILES	HKDC1 inh	AI-2 QS modul	LANA-H2A inh	ATG4B inh	A1 inh	HDAC3 inhib	PLA2 counter	others
CC(C)NC(=S)N1CCCN(c2ncccc2[N+](=O)[O-])CC1	-	-	-	-	-	-	.
Cc1c(Cl)cccc1NC(=O)COC(=O)CCc1nc2ccccc2n1-c1ccccc1	-	-	.	50	-	.	53
COc1ccc([N+](=O)[O-])c(O)c1C(C)=O	-	.	.	-	.	.	.
Fc1ccccc1C1CC(c2ccco2)=Nc2ccccc2S1 (stereo not given)	-	-	-	53	-	-	73
CCOc1cc(Br)c(Br)c(C=Nc2ccc(NC(C)=O)cc2)c1O	-	-	-	66	-	-	55
C=CCN=C1CC(C)(C)CC(=O)/C1=C(\O)CCCN1C(=O)c2ccccc2C1=O	-	-	-	-	-	-	.
COc1ccc(Cc2noc(CN3CCNC(=O)CC3)n2)cc1OC	-	-	-	-	-	-	.
O=S(=O)(c1ccc(F)cc1)c1nc(-c2ccccc2F)oc1N1CCCCC1	-	-	-	44	-	-	-	ATG4B conf=65
COc1ccccc1CNC(=O)c1cnc2ccccn2c1=O	-	-	-	-	-	-	.
CCCN1CCN(C(=O)c2ccc(Sc3ccc(C)cc3)c(NC(C)=O)c2)CC1	-	-	-	-	-	-	.
O=C(COc1ccc(C(=O)c2ccccc2)cc1)NCC1CCCCC1	-	-	-	46	-	-	-
Cc1c(Cl)cccc1NC(=S)NCCc1ccc(F)cc1	-	-	-	71	-	-	77
COc1cc(CCNC2=CC(=O)c3ncccc3C2=O)ccc1O	-	.	.	-	.	.	.
c1ccc2nc(SCc3cn4ccccc4n3)cnc2c1	-	-	-	-	-	-	.
CCCCCOc1ccc(CSC(=N)N)cc1[N+](=O)[O-]	-	-	-	64	-	-	61
CCn1nc(C(=O)NCC2COc3ccccc3O2)c2ccccc2c1=O (stereo not given)	-	.	-	-	-	-	.
CC(C)(CO)NCC(O)Cn1cc(C=O)c2ccccc21 (stereo not given)	-	-	-	-	-	-	.
Cc1ccc(C(=O)Oc2cc(N)n(S(=O)(=O)c3ccc(F)cc3)n2)cc1	-	-	-	-	-	-	.
COc1ccc(NC2CCCN(C(=O)c3c(C)noc3C)C2)cc1 (stereo not given)	-	-	-	-	-	-	.
O=C(CCNC(=O)c1ccc([N+](=O)[O-])cc1)Nc1cccc(S(=O)(=O)N2CCOCC2)c1	-	.	-	-	-	-	.
Cc1c(Cl)cccc1NC(=S)NCc1ccc(Cl)cc1	-	-	-	70	-	-	81
COC(=O)CCC(=O)OC1(C)C(=O)C2=CN(Cc3ccc(OC)cc3)C(c3ccc(OC)cc3)=CC2=C(Br)C1=O (stereo not given)	-	-	-	-	-	-	.
